Bioassay records as filed in PubChem BioAssay.
Neddylation inh = inhibitors of human cullin neddylation | P61081+Q13564 | TR-FRET cullin neddylation, biochemical | calls only at 25 µM | 360,000 compounds, 0.58% hits | AID 651699; in the data active = inhibition above about 36%
proCasp3 act = activates human procaspase-3 | AID 463141 | activation, % at 8.5 µM | recombinant procaspase-3 D3A, Ac-DEVD-pNA absorbance 405 nm | 330,000 compounds, 0.11% hits;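 active = activation above the mean of all tested compounds plus 3 SD, cut at about 21% in these data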
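System: Procaspase-3 D3A mutant. Medium: Zinc-free 300 mM NaCl, 50 mM HEPES, 0.01% Triton X-100. Schedule: 1 h preincubation plus 2 h reaction at 25 °C. Measured by: 405 nm absorbance of p-nitroaniline, reads at 0 and 120 min. Read-out: percent activation relative to control range.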
proCasp7 act = counter-screen for procaspase-3 activators: activators of human procaspase-7; P55210; recombinant procaspase-7, Ac-DEVD-pNA absorbance 405 nm; D23A/D198A/D206A triple mutant, cannot self-cleave; scale: DMSO 0, 5 µM enzyme 100; activation, % at 8.5 µM; 330,000 compounds, 0.093% hits;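 active = percent activation above the screen-wide mean plus 3 SD, cut at about 25% in these data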
Target sequence (P55210 whole entry D23A/D198A/D206A): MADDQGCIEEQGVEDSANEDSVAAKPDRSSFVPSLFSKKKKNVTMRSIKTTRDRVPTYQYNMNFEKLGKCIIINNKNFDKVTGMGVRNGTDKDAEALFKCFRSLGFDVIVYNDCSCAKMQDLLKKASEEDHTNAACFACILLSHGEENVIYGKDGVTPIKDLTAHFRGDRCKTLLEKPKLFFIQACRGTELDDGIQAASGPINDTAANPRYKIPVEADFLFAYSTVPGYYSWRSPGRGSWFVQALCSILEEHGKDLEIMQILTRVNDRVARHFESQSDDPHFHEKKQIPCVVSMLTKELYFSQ
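Detection: p-Nitroaniline absorbance at 405 nm, read at 0 and 120 min; system: Uncleavable procaspase-7 mutant enzyme; evaluation: % activation from two-timepoint absorbance difference, scaled to controls; times: 1 h enzyme–compound preincubation and 2 h substrate reaction, both 25 °C; buffer or medium: Zinc-free HEPES pH 7.4 with 300 mM NaCl, 0.01% Triton X-100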
KLK7 zymogen act = activators of human kallikrein-7 zymogen; purified proKLK7, EDANS-DABCYL substrate fluorescence; 100% is mature enzyme control, 0% vehicle; activation, % at 7 µM; 370,000 compounds, 0.9% hits; AID 652039;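 active = activation above the mean of all tested compounds plus 3 SD, computed per campaign excluding outliers beyond control limits, cut at about 13% in these data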
Target sequence (P49862 whole entry, looked up): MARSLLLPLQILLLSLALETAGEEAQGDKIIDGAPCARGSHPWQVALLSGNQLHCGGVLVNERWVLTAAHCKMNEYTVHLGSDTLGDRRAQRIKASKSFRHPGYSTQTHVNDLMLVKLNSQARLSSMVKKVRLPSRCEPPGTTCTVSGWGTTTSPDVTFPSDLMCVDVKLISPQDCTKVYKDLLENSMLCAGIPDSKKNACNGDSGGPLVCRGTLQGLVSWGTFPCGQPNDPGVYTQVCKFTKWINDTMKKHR
Neddyl conf = cullin neddylation inhibition, confirmation | calls only at 25 µM | 1,800 compounds, 13% hits | TR-FRET cullin neddylation biochemical assay | shares compounds with Neddylation inh | AID 652217; in the data active = inhibition above about 40%;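 also: neddylation substrate is the cullin 1 ring ligase complex with SKP2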
Calls only; – = inactive; · = not tested or not shown; + = active, no number; ! = not confirmed by another sample. Sampled rows, rich in hits. Any-hit rate of the full collection: about 1.6%.

SMILES | Neddylation inh | proCasp3 act | proCasp7 act | KLK7 zymogen act | Neddyl conf
Cc1cccc(C(O)c2ncc(-c3ccc(F)cc3)[nH]2)c1C (stereo not given) | – | · | · | – | ·
Cc1cccc(Nc2nc(-c3ccccc3)c(C(=O)Nc3cccnc3)s2)c1 | – | – | – | – | ·
CN1CC=C(c2ccccc2)N(c2ccc(Br)cc2)C1=O | · | · | · | – | ·
COc1ccc(C(CC(=O)N2CCN(c3ccccc3)CC2)c2c(OC)cc(OC)c3ccc(=O)oc23)cc1 (stereo not given) | + | – | – | – | –
O=C(O)c1cc2cc(Cl)cc(Cl)c2oc1=O | – | – | – | – | ·
Cc1c(C)n(CCCN(C)C)c2ncnc(Nc3ccccc3)c12 | + | – | – | – | –
CC[C@H](C)/C=C(C)/C=C/C(=O)Cc1cc(O)c(C)c(O)c1C=O | – | – | – | – | ·
CC1C(=O)N2CCCc3cc(NC(=O)c4ccccc4Br)cc1c32 (stereo not given) | – | – | – | – | ·
COCCNC(=O)C(C)N1c2cccc3cccc(c23)S1(=O)=O (stereo not given) | – | – | – | – | ·
COc1cc(CNc2ccc(N3CCOCC3)c(C(=O)O)c2)ccc1OCC(N)=O | + | – | – | – | –
CS(=O)(=O)Nc1ccccc1C(=O)Nc1cccc(Cl)c1 | + | – | – | – | ·
CC(C)(C)NC(=O)CN(C(=O)c1snc(C(=O)NC2CCCCC2)c1N)c1ccccc1F | + | – | – | – | –
COc1cccc(C(c2c(NC(=O)c3ccco3)sc(C)c2C)N2CCOCC2)c1 (stereo not given) | + | – | – | – | ·
COc1cc(-c2cc(NC(C)=O)c3ncc(-c4ccc(C(C)=O)cc4)n3c2)cc(OC)c1OC | + | · | · | – | –
OCCN1CCN(c2cnc(-c3ccsc3)cn2)CC1 | – | · | · | – | ·
O=C(NC1CCCCC1)N(CCN1CCOCC1)Cc1cc2cc3c(cc2[nH]c1=O)OCCO3 | + | – | – | – | +
COc1ccc(N2C(=O)c3ccccc3NC2c2ccc(NC(C)=O)cc2)c(OC)c1 (stereo not given) | · | – | – | – | ·
COCCNC(=O)/C(C#N)=C/c1c(N2CCN(c3ccccc3)CC2)nc2c(C)cccn2c1=O | + | – | – | – | –
CC(=O)c1ccc(-c2cnc3c(NC=O)cc(-c4ccc(C(=O)NC5CC5)cc4)cn23)cc1 | + | · | · | – | –
COc1cc(/C=C(\CC(=O)O)c2nc3ccccc3s2)ccc1OCC(=O)Nc1ccccc1F | + | · | · | – | –
COc1ccccc1N1N=C(C(=O)c2ccccc2)C2C(=O)N(c3ccc(Br)cc3)C(=O)C21 (stereo not given) | – | – | – | – | ·
CCCc1cc(=O)oc2cc(OCC(=O)N(C)C)c(Cl)cc12 | – | – | – | – | ·
Cc1ccc(-c2cc(C(=O)N3CC(C)CC(C)C3)c3ccccc3n2)o1 (stereo not given) | – | – | – | – | ·
NC(N)=NC(=O)c1nc(Cl)c(N)nc1N | +! | – | – | – | –
CC(=O)Nc1cc(-c2cccc(CO)c2)cn2c(-c3ccc(C(C)=O)cc3)cnc12 | + | · | · | – | –
SMILES | Neddylation inh | proCasp3 act | proCasp7 act | KLK7 zymogen act | Neddyl conf
CCN(CC)CCn1c2c(c(SCC(=O)NCc3ccccc3)nc1=O)CCC2 | – | – | – | – | ·
CC(Oc1ccccc1)C(=O)N1CCN(c2ccc(N3CCCCC3)nn2)CC1 (stereo not given) | + | – | – | – | ·
O=C(CN1c2cccc3cccc(c23)S1(=O)=O)NCc1ccc(F)cc1 | + | – | – | – | +
CCOC(=O)C1=C(C(=O)OCC)C2N(Cc3ccc(C#N)cc3)c3ccccc3[C@@]23C[C@@H](C(=O)OC)N(S(=O)(=O)c2ccc(C#N)cc2)C3=N1 (stereo not given in full) | · | · | · | – | ·
COC(=O)c1ccc(CN(c2ccccn2)S(=O)(=O)c2ccccc2)cc1 | + | – | – | – | –
CN1c2ccccc2C(O)=C(C(=S)Nc2ccc(F)c(Cl)c2)S1(=O)=O | + | – | – | – | –
COc1ccc(-c2cc(C(=O)OCC(=O)N3CCCCC3)c3ccccc3n2)cc1OC | + | – | – | – | –
CNC(=O)COC(=O)c1ccc(-c2nc3ccccc3s2)s1 | + | – | – | – | –
COC(=O)[C@H](CC(C)C)N(CCc1cn(Cc2ccc(C)cc2)nn1)S(=O)(=O)c1ccc(F)cc1Br | · | · | · | – | ·
O=C(Nc1ccc2nc(-c3ccco3)[nH]c2c1)c1cccs1 | + | – | – | – | –
COCCNC(=O)/C(C#N)=C/c1c(N2CCN(c3cccc(Cl)c3)CC2)nc2c(C)cccn2c1=O | · | – | – | – | ·
CCc1ccc(C2C(C#N)=C(N)Oc3cc(N)ccc32)cc1 (stereo not given) | + | – | – | – | –
COc1cccc(NC(=O)Nc2c(-c3ccc(C(F)(F)F)cc3)nc3ncccn23)c1 | · | · | · | – | ·
O=C(N/N=C/c1ccc2c(c1)OCO2)C(=O)Nc1ccc2ccccc2c1 | · | – | – | – | ·
CN(C)C(=O)CCc1ccc2c3c([nH]c2c1)[C@]1(C)[C@@H](C(=O)N2CCOCC2)C[C@H](CC(=O)NCc2ccco2)C(=O)N1CC3 | – | – | – | – | ·
Cc1ccccc1CN1CCCCC(NC(=O)C(C)(C)C)C1=O (stereo not given) | · | · | · | – | ·
COc1ccc(C(C(=O)Nc2c(C)cccc2C)n2c(=O)c(-c3ccccc3)nc3ccccc32)cc1 (stereo not given) | – | · | · | – | ·
CN(C)c1cccc(C(=O)NC2CCCc3ccccc32)c1 (stereo not given) | + | – | – | – | –
OCCCN1CCC2(CCC(c3ccccc3)CC2)C1 (stereo not given) | · | · | · | – | ·
Cc1cccn2c(=O)c3cc(C#N)c(=NC(=O)c4ccco4)n(Cc4ccco4)c3nc12 | · | – | – | – | ·
CCn1c(CSc2nc3ccccc3[nH]2)nc2cc(C(=O)O)ccc21 | + | – | – | – | ·
O=C(NCc1ccccc1)N(Cc1cc2cc3c(cc2[nH]c1=O)OCCO3)CC1CCCO1 (stereo not given) | + | · | · | – | –
COc1ccc(CCNC(=O)COC(=O)/C=C/c2cc(OC)ccc2OC)cc1 | + | – | – | – | ·
O=C(c1cc(N2CCCCC2)nc2ccccc12)N1CCOCC1 | + | – | – | – | –
CCCCOc1ccc(C2OC34CCCCC3C(C#N)(C#N)C2(C#N)C(=N)O4)cc1 (stereo not given) | · | – | – | · | ·
SMILES | Neddylation inh | proCasp3 act | proCasp7 act | KLK7 zymogen act | Neddyl conf
CC(C)(C)NC(=O)C(c1ccncc1)n1c(=O)c(-c2ccccc2)nc2ccccc21 (stereo not given) | + | · | · | – | ·
O=C(NCCc1ccc2c(c1)OCO2)Oc1ccccc1 | – | · | · | – | ·
CCOC(=O)c1ccc(NC(=O)c2ncn3c2C(=O)NC[C@H]3C)cc1 | – | · | · | – | ·
COc1ccc(OCCn2cc(/C=C(\C#N)C(=O)NCc3ccco3)c3ccccc32)cc1 | · | – | – | – | ·
O=S1(=O)CCN2C=C(Br)C=C(Br)C2=N1 | – | – | – | – | ·
CCCCOc1ccccc1C1C(C(=O)OC)=CN(CC)C=C1C(=O)OC | · | – | – | – | ·
COc1cc(-c2cc(C(=O)N3CCCCCC3)c3ccccc3n2)cc(OC)c1OC | + | · | · | – | ·
Cc1ccc(C)n1-c1ccc(-c2ccnc(N)n2)cc1 | – | · | · | – | ·
